AI-2 QS modul = Vibrio harveyi AI-2 quorum sensing modulation; Vibrio harveyi JMH597 AI-2 luminescence/OD600 ratio, 9 h; hits give low values; strain lacks LuxN and CqsS sensors; 0 = neutral-control median; activity change, % at 7.5 µM; hit rate 0.4% among 300,000; AID 2094; in the data active = activity change below about -75%, passing the limit was not always enough;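 note: luminescence divided by OD600 gain over 9 h not by final OD600 alone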
KCNQ1 pot = potentiators or activators of human KCNQ1 potassium channel; CHO-K1 KCNQ1, thallium flux FluxOR fluorescence; hits give high values; B-score at 10 µM; hit rate 0.35% among 310,000; AID 2648;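 active = fluorescence ratio B-score, a plate-corrected score, at least three library SD, with initial intensity B-score within 5 SD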
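Schedule – 37 °C overnight plating, 90-min dark dye load, 20-min compound pretreatment · System – stable KCNQ1 CHO-K1 line · Probe or stimulus – thallium- and potassium-containing depolarizing buffer · Measured by – kinetic FluxOR fluorescence, 10 s baseline plus 110 s post-stimulus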
Mot1-301 SUMO = blocks SUMOylation pathway, rescuing yeast Mot1-301 growth. S. cerevisiae Mot1-301 growth rescue, ATP luminescence, 38.5C; percent above DMSO median, 100 means doubled. growth rescue, % at 18.8 µM. hit rate 1% among 320,000. AID 2716;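 active = every valid replicate shows activation above 250% relative to neutral control wells; inactive = the rest, any valid replicate at or below 250%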;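 note: OY570 slx delta 5 strain wells were the positive control but not used for scaling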
KCNQ1 inh = human KCNQ1 channel inhibition | P51787 | B-score at 10 µM | hit rate 1.3% among 310,000 | CHO-K1 KCNQ1, FluxOR thallium flux fluorescence; hits give high values;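 active = compounds whose thallium flux B-score, printed positive for inhibition, exceeds three library SD while starting fluorescence stays within three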;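 note: channel opened by potassium depolarization with thallium stimulus after 20 min compound exposure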
Cl transport mod = modulates chloride dependent transport by human KCC2. B-score of Tl+ flux slope (higher = more flux/activation; lower = inhibition) at 10 µM. hit rate 2.2% among 190,000. AID 1456. Q9H2X9. KCC2 cells, thallium flux FluoZin-2 fluorescence;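 active = thallium flux slope and its plate-corrected score both differing from the plate sample mean at a set confidence after two filtering rounds, in either direction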;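 note: slope of fluorescence scaled to starting intensity during 10 to 20 s after thallium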
hERG rescue = compounds protecting human hERG from proarrhythmic drug block; CHO-hERG, FluxOR thallium flux, dofetilide IC70 present; activation (rescue from dofetilide block), less the hit threshold, % at 10 µM; hit rate 0.51% among 310,000;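 active = activation above the mean of controls blocked by dofetilide plus 5 SD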;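 note: thallium influx through hERG after potassium depolarization seen as dye fluorescence rise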
KCNQ1 inh valid = reconfirmed blocker of the human KCNQ1 potassium channel; shares compounds with KCNQ1 inh; hit rate 93% among 1,600; KCNQ1 cell line, FluxOR thallium flux fluorescence; inhibition, % at 10 µM; AID 588353;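 active = primary screen active, with duplicate mean exceeding buffer control mean plus 3 SD of buffer wells, cut at about 28% in these data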;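 note: 0% = buffer control ratio and 100% = XE991 inhibitor control ratio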
CHO Tl flux = KCNQ1 inhibitor counter-screen hit in parental CHO cells; shares compounds with KCNQ1 inh; parental CHO-K1, FluxOR thallium flux fluorescence ratio; hits give low values; zero means no signal rise above baseline; fluorescence ratio (Tl flux) at 10 µM; hit rate 21% among 1,600; AID 588366;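 active = mean of duplicate thallium-flux fluorescence ratios in parental host cells more than 5 SD below the buffer control mean, cut at about 0.38 in these data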;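 note: ratio is peak minus minimum fluorescence divided by baseline fluorescence; actives read low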
KCNQ1 ephys val = human KCNQ1 inhibition validated by electrophysiology; AID 624120; KCNQ1-CHO cells, automated patch clamp current; hit rate 20% among 490; calls only at 10 µM; shares compounds with KCNQ1 inh;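 active = KCNQ1 current drop exceeding 3 SD of negative control wells, seen in both duplicate runs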;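 note: steady state current during a 2 s step from -80 to +40 mV; negative values mean current inhibition and positive values mean potentiation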
KCNQ2 inh = KCNQ1 inhibitor that also blocks rat KCNQ2 channel; shares compounds with KCNQ1 inh; KCNQ2 cells, FluxOR thallium flux fluorescence; inhibition, % at 10 µM; hit rate 71% among 1,600;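 active = mean percent inhibition of the KCNQ2 thallium signal more than 5 SD above the buffer-only control wells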;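 note: KCNQ2 expressed in CHO cells; 0% = buffer control wells and 100% = XE-991 inhibitor control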
Target sequence (O88943 whole entry, looked up): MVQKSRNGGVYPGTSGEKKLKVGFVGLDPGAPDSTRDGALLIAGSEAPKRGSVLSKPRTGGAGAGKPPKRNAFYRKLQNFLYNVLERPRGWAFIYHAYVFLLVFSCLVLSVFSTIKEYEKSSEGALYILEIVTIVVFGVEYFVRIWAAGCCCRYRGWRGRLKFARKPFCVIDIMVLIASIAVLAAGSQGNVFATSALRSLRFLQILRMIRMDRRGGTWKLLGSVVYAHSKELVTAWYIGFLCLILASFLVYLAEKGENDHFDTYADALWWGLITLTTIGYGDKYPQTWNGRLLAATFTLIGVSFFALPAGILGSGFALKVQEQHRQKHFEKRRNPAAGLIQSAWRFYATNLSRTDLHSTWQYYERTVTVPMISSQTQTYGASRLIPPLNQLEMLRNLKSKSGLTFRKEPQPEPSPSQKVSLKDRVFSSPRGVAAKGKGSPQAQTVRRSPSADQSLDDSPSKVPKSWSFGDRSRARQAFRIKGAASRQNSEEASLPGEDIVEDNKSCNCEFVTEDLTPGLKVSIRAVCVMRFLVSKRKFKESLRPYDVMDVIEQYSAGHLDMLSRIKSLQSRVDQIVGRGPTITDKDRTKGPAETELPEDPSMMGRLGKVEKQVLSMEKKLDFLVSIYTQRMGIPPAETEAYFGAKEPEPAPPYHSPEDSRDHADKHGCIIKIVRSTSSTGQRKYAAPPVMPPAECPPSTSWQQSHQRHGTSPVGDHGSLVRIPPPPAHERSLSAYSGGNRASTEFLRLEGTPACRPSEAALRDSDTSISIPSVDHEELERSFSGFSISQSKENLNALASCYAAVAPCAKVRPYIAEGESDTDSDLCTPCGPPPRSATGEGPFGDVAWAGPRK
KCNQ1 KCNE1 spec = human KCNQ1/KCNE1 inhibition in KCNQ1 specificity screen; shares compounds with KCNQ1 inh; KCNQ1/KCNE1 cells, FluxOR thallium flux fluorescence; inhibition, % at 10 µM; hit rate 77% among 1,600;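 active = mean percent inhibition of duplicate wells above the buffer-only control mean plus 3 SD of those controls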;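 note: 0% = buffer only wells and 100% = XE-991 inhibitor control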
* marks the source's active call; other numbers are inactive results; i = inactive; ? = inconclusive; . = no result shown; + = active, no number. Sampled rows, rich in hits. Any-hit rate of the full collection: about 4.2%.

SMILES	AI-2 QS modul	KCNQ1 pot	Mot1-301 SUMO	KCNQ1 inh	Cl transport mod	hERG rescue	KCNQ1 inh valid	CHO Tl flux	KCNQ2 inh	KCNQ1 KCNE1 spec	others
CC(=O)c1ccc(Nc2nc(NCCO)nc(OC(C(F)(F)F)C(F)(F)F)n2)cc1	8	i	-10	8*	0.042	-26	85*	0.49	i	114%*
COc1ccc(/C=N/NC(=O)c2ccc(N3CCCC3=O)cc2)cc1	8	i	-15	i	.	-6	.	.	.	.
CSc1ccc(/C=C(/NC(=O)c2ccco2)C(=O)N2CCCCC2)cc1	-1	i	-20	i	.	-11	.	.	.	.
O=C(Cc1nc2ccccc2[nH]1)c1ccc(Br)cc1	10	i	-23	6*	-0.11	-13	52*	0.46	72%*	51%*
CCc1ccc(OCC(=O)c2c(O)c3ccccc3oc2=O)cc1	10	i	.	i	0.046	-11	.	.	.	.
CC[n+]1c(/C=C2\Sc3ccccc3N2C)ccc2cccc(C)c21	?	i	.	22*	i	-67	+	0.05*	i	i
CC(Oc1cccc(Cl)c1)C(=O)Nc1cc(Cl)ccc1N1CCOCC1 (stereo not given)	20	i	-1	8*	.	-16	126*	0.41	119%*	124%*	KCNQ1 ephys val=i
CC1CCC(=C(C#N)C(=O)Nc2cccc(Cl)c2)CC1 (stereo not given)	18	i	58	15*	0.87	-7	96*	0.42	94%*	82%*	KCNQ1 ephys val=+
O=C(NCc1ccco1)c1ccccc1Nc1ccc(F)cc1	-13	i	11	7*	-0.48	-14	105*	0.41	63%*	91%*	KCNQ1 ephys val=+
O=C(COc1ccccc1)NCC(c1ccco1)N1CCCCC1 (stereo not given)	16	i	-4	i	.	-16	.	.	.	.
COc1ccc(-c2csc3ncnc(N4CCN(c5cccc(C)c5C)CC4)c23)cc1	-6	i	86	7*	.	-15	94*	0.43	68%*	148%*	KCNQ1 ephys val=i
COc1ccc(NC(=O)CN2C(=O)NC(C)(C3CC3)C2=O)cc1S(=O)(=O)N1CCCCC1 (stereo not given)	.	.	-9	.	.	.	.	.	.	.
O=S(=O)(Nc1nc2ccccc2nc1N1CCN(c2ccccc2)CC1)c1ccc(F)cc1	30	i	526*	10*	-1.2	-6	78*	0.39	69%*	62%*
CC(C)[C@H](NC(=O)c1ccccc1Cl)C(=O)OCC(=O)N1CCCCC1	.	.	6	.	.	.	.	.	.	.
COc1ccc(NC(=O)c2sc3nc(C)nc(N4CCN(c5ccccn5)CC4)c3c2C)cc1Cl	43	i	9	9*	.	-13	98*	0.44	88%*	105%*	KCNQ1 ephys val=i
COc1ccc(CN=Cc2[nH]c3ccc(Br)c(Cl)c3c2O)cc1	20	i	36	7*	1.2	-17	116*	0.37*	111%*	92%*
CCCCNC(=O)C(=O)NC(C)CCc1ccccc1 (stereo not given)	18	i	11	i	0.082	-7	.	.	.	.
COc1cc(-c2nc3cccc(C)n3c2NCC2CCCO2)ccc1O (stereo not given)	13	i	-17	i	-1.5	-39	.	.	.	.
CC(Nc1ccc(Cl)cc1)c1cc(Cl)ccc1O (stereo not given)	-13	i	-14	6*	-0.0031	-7	124*	0.48	i	152%*
Cc1ccc(-c2csc(=Nc3cccnc3)n2CCCn2ccnc2)cc1C	0	i	-5	12*	-4.2	-17	42*	0.45	80%*	i
CCOC(=O)c1ccc(N2CCN(c3ccccc3F)CC2)c(NC(=O)Nc2cccc(OC)c2)c1	-4	i	-4	7*	0.036	-13	89*	0.43	83%*	156%*	KCNQ1 ephys val=i
Cc1ccc(C(=O)Nc2nc(=O)n(C)s2)cc1	34	i	1	i	-0.84	2	.	.	.	.
CCOC(=O)CSc1cc(CS(=O)c2ccc(Cl)cc2)nc(-c2ccccc2)n1 (stereo not given)	21	i	426	i	.	-9	.	.	.	.
CC1CCCN(S(=O)(=O)c2ccc3[nH]c4c(c3c2)CCCC4)C1 (stereo not given)	25	i	22	12*	.	-5	104*	0.43	99%*	130%*	KCNQ1 ephys val=i
O=C1c2cccc3c(O)ccc(c23)C(=O)N1Cc1ccco1	33	i	.	22*	i	-56	+	0.011*	i	i
SMILES	AI-2 QS modul	KCNQ1 pot	Mot1-301 SUMO	KCNQ1 inh	Cl transport mod	hERG rescue	KCNQ1 inh valid	CHO Tl flux	KCNQ2 inh	KCNQ1 KCNE1 spec	others
CN(Cc1ccc(Cl)cc1Cl)C(=O)c1cccc(S(=O)(=O)N2CCN(c3ccccc3)CC2)c1	10	i	-3	6*	.	-11	92*	0.43	90%*	68%*	KCNQ1 ephys val=i
Cc1ccc(NC(=S)Nc2cccnc2)c(S(=O)(=O)N2CCCCC2)c1	13	i	11	13*	-0.52	-23	97*	0.51	i	68%*	KCNQ1 ephys val=i
Cc1cccc2nc(-c3cccnc3)c(NCCC(C)C)n12	3	i	13	11*	0.56	4.9*	139*	0.37*	119%*	157%*
CCc1noc(C)c1C(=O)N1CCCSC1=Nc1ccccc1	5	i	-22	8*	.	-9	101*	0.47	59%*	66%*	KCNQ1 ephys val=+
Fc1ccc(NC(=S)Nc2cccnc2)cc1Cl	16	i	.	8*	1.2	-13	66*	0.47	i	34%*
CCC1(CC)NC(=O)N(CC(=O)OCC(=O)Nc2cc(OC)ccc2OC)C1=O	.	.	-1	.	.	.	.	.	.	.
CC(C)(C)c1nc(NC(=O)Nc2ccccc2)sc1Br	23	i	-12	7*	-0.56	-14	92*	0.51	i	69%*	KCNQ1 ephys val=i
COc1ccc(NS(=O)(=O)c2cc(NC(=O)/C=C/c3ccccc3OC)ccc2N2CCCCC2)cc1	57	i	13	i	0.15	-9	.	.	.	.
